Measured values published in ChEMBL document CHEMBL2407059, “Discovery and characterization of carbamothioylacrylamides as EP2 selective antagonists” (ACS Med Chem Lett, 2013).
In brackets after ≈: the same amount, converted by molar mass. Activity calls are given as the source filed them. No cut-off for these calls is given here.

Key:
[1] = molecular target: Beta-2 adrenergic receptor (Homo sapiens) (UniProt P07550); experiment: Inhibition of beta2-adrenergic receptor (unknown origin) overexpressed in rat C6G cells up to 40 uM by TR-FRET assay; type: cell-based
Chain of Beta-2 adrenergic receptor (Homo sapiens) (P07550 whole entry, looked up): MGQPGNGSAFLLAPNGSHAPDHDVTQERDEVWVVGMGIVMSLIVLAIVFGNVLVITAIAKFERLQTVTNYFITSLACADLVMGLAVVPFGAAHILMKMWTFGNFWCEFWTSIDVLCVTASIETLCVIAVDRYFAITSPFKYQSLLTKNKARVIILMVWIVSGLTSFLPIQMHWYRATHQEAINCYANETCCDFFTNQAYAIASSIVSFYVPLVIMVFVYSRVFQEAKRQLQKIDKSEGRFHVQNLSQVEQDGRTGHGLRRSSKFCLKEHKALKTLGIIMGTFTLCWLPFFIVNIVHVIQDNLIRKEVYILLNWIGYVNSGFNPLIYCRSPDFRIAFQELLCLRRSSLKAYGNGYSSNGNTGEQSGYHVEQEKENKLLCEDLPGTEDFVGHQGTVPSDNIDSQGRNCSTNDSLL

Brain [2] = experiment: Drug uptake in C57BL/6 mouse brain at 10 mg/kg, po after 1 to 2 hrs; type: ADME, organism-based; set-up: dose 10 mg/kg, route oral; settings: in vivo
Outline: (§1)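 Female C57BL/6 mice dosed 10 mg/kg by oral gavage or 5 mg/kg i.p. (10 mg/kg i.p. also examined for brain) in vehicle of 10% DMSO, 70% PEG400, 20% sterile water. Brain tissue collected at 1 and 2 h post-dose; brain-to-plasma ratio reported.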

[3] = molecular target: Prostaglandin E2 receptor EP2 subtype (Mus musculus) (UniProt Q62053); experiment: Inhibition of EP2 receptor-mediated mouse P388D1 macrophage activation assessed as inhibition of butaprost-induced IL-6 mRNA expression at 10 uM incubated for 1 hr prior to butaprost-challenge measured after 2 hrs by qRT-PCR analysis
Chain of Prostaglandin E2 receptor EP2 subtype (Mus musculus) (Q62053 whole entry): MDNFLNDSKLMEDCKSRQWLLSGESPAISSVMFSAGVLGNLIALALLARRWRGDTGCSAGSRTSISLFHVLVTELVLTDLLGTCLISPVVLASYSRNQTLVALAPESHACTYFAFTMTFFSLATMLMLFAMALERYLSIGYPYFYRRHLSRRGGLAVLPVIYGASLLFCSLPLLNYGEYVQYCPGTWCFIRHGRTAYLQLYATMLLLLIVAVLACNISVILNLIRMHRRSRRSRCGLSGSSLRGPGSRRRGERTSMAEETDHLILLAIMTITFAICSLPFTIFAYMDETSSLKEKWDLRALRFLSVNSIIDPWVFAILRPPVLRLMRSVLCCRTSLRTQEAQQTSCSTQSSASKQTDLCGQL
Outline: (§2)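 P388D1 mouse macrophages pretreated 1 h with 10 μM antagonist or vehicle, then stimulated 2 h with EP2-selective agonist butaprost (10 μM). Inflammatory mediator mRNA quantified by qRT-PCR; n = 3–4, mean ± SEM, one-way ANOVA with post hoc Bonferroni test.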

[4] = molecular target: Prostaglandin E2 receptor EP2 subtype (Mus musculus) (UniProt Q62053); experiment: Inhibition of EP2 receptor-mediated mouse P388D1 macrophage activation assessed as inhibition of butaprost-induced IL-23 mRNA expression at 10 uM incubated for 1 hr prior to butaprost-challenge measured after 2 hrs by qRT-PCR analysis; outline: as §2
[5] = Plasma concentration in C57BL/6 mouse at 10 mg/kg, po after 30 mins; type: ADME, organism-based; set-up: dose 10 mg/kg, route oral
Outline: (§3)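 Female C57BL/6 mice dosed 10 mg/kg by oral gavage or 5 mg/kg i.p. in 10% DMSO/70% PEG400/20% sterile water. Blood drawn at five time points from 0.5 to 8 h and processed to plasma. Compound concentration in plasma measured; n = 3 mice per time point, mean ± SEM.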

[6] = molecular target: Prostaglandin E2 receptor EP4 subtype (Homo sapiens) (UniProt P35408); experiment: Inhibition of human EP4 receptor overexpressed in rat C6G cells up to 40 uM by TR-FRET assay; type: cell-based
Chain of Prostaglandin E2 receptor EP4 subtype (Homo sapiens) (P35408 whole entry): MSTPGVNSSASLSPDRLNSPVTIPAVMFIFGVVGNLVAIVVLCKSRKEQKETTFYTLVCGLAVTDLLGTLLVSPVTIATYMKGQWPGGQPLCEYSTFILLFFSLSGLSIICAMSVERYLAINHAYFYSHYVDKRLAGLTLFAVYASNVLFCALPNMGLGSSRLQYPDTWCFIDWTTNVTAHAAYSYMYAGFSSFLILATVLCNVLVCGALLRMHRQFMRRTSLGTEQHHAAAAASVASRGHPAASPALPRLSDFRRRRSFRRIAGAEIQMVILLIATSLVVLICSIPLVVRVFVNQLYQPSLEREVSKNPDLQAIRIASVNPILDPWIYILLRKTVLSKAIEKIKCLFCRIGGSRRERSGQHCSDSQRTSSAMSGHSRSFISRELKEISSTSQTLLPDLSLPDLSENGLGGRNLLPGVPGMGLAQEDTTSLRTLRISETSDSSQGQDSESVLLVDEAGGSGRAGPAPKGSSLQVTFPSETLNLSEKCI

Nucleic Acid = experiment: Ratio of drug level in brain to plasma in C57BL/6 mouse at 10 mg/kg, ip; type: ADME, organism-based; set-up: dose 10 mg/kg, route intraperitoneal
Outline: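 Female C57BL/6 mice dosed 10 mg/kg i.p. Plasma prepared from blood, and brain tissue collected at 1 h. Brain-to-plasma concentration ratio calculated from the two levels.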

[7] = Metabolic stability in mouse liver microsomes assessed as compound remaining at 1 to 10 uM after 60 mins; type: ADME, Microsome; settings: read-out: Stability
[8] = molecular target: Prostaglandin E2 receptor EP2 subtype (Mus musculus) (UniProt Q62053); experiment: Inhibition of EP2 receptor-mediated mouse P388D1 macrophage activation assessed as inhibition of butaprost-induced IL-1beta mRNA expression at 10 uM incubated for 1 hr prior to butaprost-challenge measured after 2 hrs by qRT-PCR analysis; outline: as §2
[9] = Metabolic stability in human liver microsomes assessed as compound remaining at 1 to 10 uM after 60 mins; type: ADME, Microsome; settings: read-out: Stability
[10] = molecular target: Prostaglandin E2 receptor EP2 subtype (Mus musculus) (UniProt Q62053); experiment: Inhibition of EP2 receptor-mediated mouse P388D1 macrophage activation assessed as inhibition of butaprost-induced IL-17 mRNA expression at 10 uM incubated for 1 hr prior to butaprost-challenge measured after 2 hrs by qRT-PCR analysis; outline: as §2
Brain [11] = experiment: Drug uptake in C57BL/6 mouse brain at 10 mg/kg, ip after 1 hr; type: ADME, organism-based; set-up: dose 10 mg/kg, route intraperitoneal; settings: in vivo; outline: as §1
[12] = Inhibition of Staphylococcus aureus NadD
C6 = experiment: Cytotoxicity against rat C6 cells after 48 hrs; type: cell-based; settings: c6, 48 h
Outline: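 C6G cells are incubated with compound for 48 h, then cell viability is measured and CC50 derived.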

[13] = Aqueous solubility of the compound in PBS buffer at pH 7.0 by nephelometry; type: physicochemical
[14] = molecular target: T1, Prostaglandin E2 receptor EP2 subtype (Homo sapiens, UniProt P43116); experiment: Antagonist activity at human EP2 receptor overexpressed in rat C6 cells assessed as inhibition of PGE2-induced cAMP accumulation incubated for 10 mins prior to PGE2 addition measured after 40 mins by TR-FRET assay; type: functional, cell-based
T1 sequence (P43116 whole entry): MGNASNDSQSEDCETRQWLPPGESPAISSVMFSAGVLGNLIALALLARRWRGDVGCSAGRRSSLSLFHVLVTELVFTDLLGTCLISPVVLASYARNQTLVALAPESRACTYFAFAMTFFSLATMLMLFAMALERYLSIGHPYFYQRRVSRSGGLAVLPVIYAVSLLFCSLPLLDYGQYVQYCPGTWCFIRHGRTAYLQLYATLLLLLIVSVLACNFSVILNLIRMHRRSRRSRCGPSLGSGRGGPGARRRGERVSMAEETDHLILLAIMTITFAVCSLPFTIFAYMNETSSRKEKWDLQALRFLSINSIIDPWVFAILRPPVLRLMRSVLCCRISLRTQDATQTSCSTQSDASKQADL

[15] = molecular target: Prostaglandin E2 receptor EP2 subtype (Mus musculus) (UniProt Q62053); experiment: Inhibition of EP2 receptor-mediated mouse P388D1 macrophage activation assessed as inhibition of butaprost-induced TNF-alpha mRNA expression at 10 uM incubated for 1 hr prior to butaprost-challenge measured after 2 hrs by qRT-PCR analysis; outline: as §2
Brain [16] = experiment: Drug uptake in C57BL/6 mouse brain at 5 mg/kg, ip after 1 to 2 hrs; type: ADME, organism-based; set-up: dose 5 mg/kg, route intraperitoneal; settings: in vivo; outline: as §1
[17] = molecular target: Prostaglandin E2 receptor EP2 subtype (Mus musculus) (UniProt Q62053); experiment: Inhibition of EP2 receptor-mediated mouse P388D1 macrophage activation assessed as inhibition of butaprost-induced COX-2 mRNA expression at 10 uM incubated for 1 hr prior to butaprost-challenge measured after 2 hrs by qRT-PCR analysis; outline: as §2
[18] = molecular target: Prostaglandin E2 receptor EP2 subtype (Mus musculus) (UniProt Q62053); experiment: Inhibition of EP2 receptor-mediated mouse P388D1 macrophage activation assessed as inhibition of butaprost-induced IL-12 mRNA expression at 10 uM incubated for 1 hr prior to butaprost-challenge measured after 2 hrs by qRT-PCR analysis
Outline: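 P388D1 macrophage line pretreated 1 h with test agent at 10 μM or vehicle, then stimulated with the EP2-selective agonist butaprost (10 μM) for 2 h. Inflammatory mediator mRNA quantified by qRT-PCR. n = 3–4, mean ± SEM, one-way ANOVA with post hoc Bonferroni test.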

[19] = Plasma concentration in C57BL/6 mouse at 5 mg/kg, ip after 30 mins; type: ADME, organism-based; set-up: dose 5 mg/kg, route intraperitoneal; outline: as §3
[20] = molecular target: T2, Prostaglandin D2 receptor (Homo sapiens) (UniProt Q13258); experiment: Antagonist activity at human DP1 receptor overexpressed in rat C6 cells assessed as inhibition of BW245C-induced cAMP accumulation incubated for 10 mins prior to BW245C addition measured after 40 mins by TR-FRET assay; type: functional, cell-based
T2 sequence (whole entry): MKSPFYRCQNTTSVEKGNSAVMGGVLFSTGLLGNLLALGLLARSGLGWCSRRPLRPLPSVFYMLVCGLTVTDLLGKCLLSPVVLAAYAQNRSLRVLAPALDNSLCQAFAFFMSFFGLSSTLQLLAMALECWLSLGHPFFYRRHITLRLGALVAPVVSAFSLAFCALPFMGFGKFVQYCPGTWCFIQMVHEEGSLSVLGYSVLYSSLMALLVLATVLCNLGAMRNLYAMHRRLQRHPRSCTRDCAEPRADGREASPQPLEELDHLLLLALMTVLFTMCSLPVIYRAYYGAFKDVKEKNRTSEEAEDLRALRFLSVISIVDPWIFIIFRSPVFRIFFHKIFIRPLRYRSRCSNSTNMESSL

[21] = molecular target: Prostaglandin E2 receptor EP4 subtype (Homo sapiens) (UniProt P35408); experiment: Antagonist activity at human EP4 receptor overexpressed in rat C6 cells assessed as inhibition of PGE2-induced cAMP accumulation incubated for 10 mins prior to PGE2 addition measured after 40 mins by TR-FRET assay; type: functional, cell-based
[22] = molecular target: T1, Prostaglandin E2 receptor EP2 subtype; experiment: Competitive antagonist activity at human EP2 receptor overexpressed in rat C6 cells by Schild plot analysis; type: cell-based
[23] = molecular target: Prostacyclin receptor (Homo sapiens) (UniProt P43119); experiment: Antagonist activity at human IP receptor overexpressed in rat C6 cells assessed as inhibition of iloprost-induced cAMP accumulation incubated for 10 mins prior to iloprost addition measured after 40 mins by TR-FRET assay; type: functional, cell-based
Chain of Prostacyclin receptor (Homo sapiens) (P43119 whole entry): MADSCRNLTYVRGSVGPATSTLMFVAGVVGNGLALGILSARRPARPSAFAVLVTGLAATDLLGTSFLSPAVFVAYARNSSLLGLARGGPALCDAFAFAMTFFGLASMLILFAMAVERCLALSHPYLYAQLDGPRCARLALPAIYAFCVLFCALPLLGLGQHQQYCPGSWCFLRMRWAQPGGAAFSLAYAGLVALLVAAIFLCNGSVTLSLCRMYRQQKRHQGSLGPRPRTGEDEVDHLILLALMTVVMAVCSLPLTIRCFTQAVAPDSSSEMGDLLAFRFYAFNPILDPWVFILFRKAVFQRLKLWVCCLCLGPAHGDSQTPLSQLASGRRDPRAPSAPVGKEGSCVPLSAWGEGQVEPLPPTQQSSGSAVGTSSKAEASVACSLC

CCc1nnc(NS(=O)(=O)c2ccc(NC(=S)NC(=O)/C=C/c3ccc(F)cc3)cc2)s1
inhibition [1]: inactive
Drug uptake (Brain [2]): Not Active
inhibition [3]: Active
inhibition [4]: Active
concentration at 0.5 h [5]: 12 µM
inhibition [6]: inactive
BPR (Nucleic Acid): 0.02
remaining at 1 h, up to 10 µM [7]: 40%
inhibition [8]: Active
remaining at 1 h, up to 10 µM [9]: 40%
inhibition [10]: Active
Drug uptake (Brain [11]): Active
IC50 [12]: 4.5 µM
CC50 (C6): 326 µM
solubility kinetic [13]: 71 µg/mL (≈ 144 µM)
IC50 [14]: 1.6 µM
inhibition [14]: Dose-dependent effect
inhibition [15]: Active
Drug uptake (Brain [16]): Not Active
inhibition [17]: Active
inhibition [18]: Active
concentration at 0.5 h [19]: 30 µM

CCc1nnc(NS(=O)(=O)c2ccc(NC(=S)NC(=O)/C=C/c3ccccc3)cc2)s1
Kb [20]: 9.8 µM
CC50 (C6): 370 µM

COc1cc(NS(=O)(=O)c2ccc(NC(=S)NC(=O)/C=C/c3ccc(F)cc3)cc2)ncn1
KB [20]: inactive
Kb [21]: 18.2 µM
remaining at 1 h, up to 10 µM [7]: 40%
remaining at 1 h, up to 10 µM [9]: 40%
CC50 (C6): 378 µM

COc1cc(NS(=O)(=O)c2ccc(NC(=S)NC(=O)c3sc4cc(F)ccc4c3Cl)cc2)nc(OC)n1
Kb [22]: 0.108 µM
Kb [20]: 8.7 µM
Kb [21]: 0.7 µM
Kb [23]: 21 µM
CC50 (C6): 96 µM

CCc1nnc(NS(=O)(=O)c2ccc(NC(=S)NC(=O)c3ccc(OC)cc3)cc2)s1
Kb [20]: 16.1 µM
Kb [23]: 1.73 µM
CC50 (C6): 186 µM

COc1cc(NS(=O)(=O)c2ccc(NC(=S)NC(=O)c3cccs3)cc2)nc(OC)n1
Kb [20]: 25.2 µM
Kb [23]: 5.9 µM
CC50 (C6): 258 µM

COc1ccc(NS(=O)(=O)c2ccc(NC(=S)NC(=O)/C=C/c3ccc(C)cc3)cc2)nn1
Kb [22]: 0.0133 µM
KB [20]: inactive
Kb [21]: 20.5 µM
Kb [23]: 0.36 µM
CC50 (C6): 150 µM

CCc1nnc(NS(=O)(=O)c2ccc(NC(=S)NC(=O)/C=C/c3ccc(OC)cc3)cc2)s1
Kb [22]: 0.0345 µM
Kb [20]: 46.6 µM
Kb [21]: 13 µM
Kb [23]: 0.36 µM
CC50 (C6): 365 µM

CCc1nnc(NS(=O)(=O)c2ccc(NC(=S)NC(=O)/C=C/c3cccs3)cc2)s1
Kb [23]: 2.26 µM
CC50 (C6): 330 µM
